Test results from article PMC4750707 (Antimicrobial Agents and Chemotherapy, 2016).
≈ marks a conversion by molar mass, not a printed value.

Key:
S. pneumoniae PBP1a/b = test: PBP competition assay with Bocillin FL; assay type: binding, Streptococcus pneumoniae; conditions: S. pneumoniae R6 membranes; Bocillin FL 100 μM
In short: (§1)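 S. pneumoniae R6 was grown on blood agar at 37°C under 5% CO2, then in BHI with agitation to A600 ~1.0. Cells in KPN buffer pH 7.5 were lysozyme-treated and French-pressed; membranes (30–40 μg protein) were used. Test compound 10 min at 30°C, then Bocillin FL 100 μM final for 20 min. SDS-PAGE fluorescence; IC50 from three assays of six concentrations.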

H. influenzae PBP2 = H. influenzae PBP2 (Haemophilus influenzae, UniProt P44469); test: PBP competition assay with Bocillin FL; assay type: binding
Chain of H. influenzae PBP2 (P44469 whole entry): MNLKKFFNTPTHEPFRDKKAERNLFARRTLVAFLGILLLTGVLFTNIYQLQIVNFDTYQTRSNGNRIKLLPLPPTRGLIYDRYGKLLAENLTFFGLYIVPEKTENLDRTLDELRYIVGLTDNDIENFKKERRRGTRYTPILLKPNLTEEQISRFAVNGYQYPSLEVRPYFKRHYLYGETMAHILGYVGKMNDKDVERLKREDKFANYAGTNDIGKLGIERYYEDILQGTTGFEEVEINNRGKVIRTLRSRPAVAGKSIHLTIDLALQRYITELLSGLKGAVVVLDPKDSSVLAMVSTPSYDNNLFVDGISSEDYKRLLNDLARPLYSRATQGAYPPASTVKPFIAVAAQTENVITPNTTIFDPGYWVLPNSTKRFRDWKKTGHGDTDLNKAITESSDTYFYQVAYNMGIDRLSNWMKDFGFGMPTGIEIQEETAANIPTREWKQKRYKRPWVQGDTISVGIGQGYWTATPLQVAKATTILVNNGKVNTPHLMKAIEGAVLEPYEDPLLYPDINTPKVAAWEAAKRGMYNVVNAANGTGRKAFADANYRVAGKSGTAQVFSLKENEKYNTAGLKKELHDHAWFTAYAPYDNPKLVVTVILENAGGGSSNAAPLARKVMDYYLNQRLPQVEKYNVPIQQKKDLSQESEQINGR
In short: (§2)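 H. influenzae Rd grown in supplemented BHI at 35°C (A600 0.6–0.7). Cells in KPN buffer (20 mM K-phosphate, 140 mM NaCl, pH 7.5), lysozyme-treated 30 min, French-pressed; membranes at 150,000 × g. Used 100–120 μg membrane protein. Test compound 10 min at 30°C, then Bocillin FL 100 μM final for 20 min. Gel fluorescence band volumes; IC50 from three assays of six concentrations.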

H. influenzae PBP4 = H. influenzae PBP4 (Haemophilus influenzae, UniProt P45161); test: PBP competition assay with Bocillin FL; assay type: binding
Chain of H. influenzae PBP4 (P45161 27-479): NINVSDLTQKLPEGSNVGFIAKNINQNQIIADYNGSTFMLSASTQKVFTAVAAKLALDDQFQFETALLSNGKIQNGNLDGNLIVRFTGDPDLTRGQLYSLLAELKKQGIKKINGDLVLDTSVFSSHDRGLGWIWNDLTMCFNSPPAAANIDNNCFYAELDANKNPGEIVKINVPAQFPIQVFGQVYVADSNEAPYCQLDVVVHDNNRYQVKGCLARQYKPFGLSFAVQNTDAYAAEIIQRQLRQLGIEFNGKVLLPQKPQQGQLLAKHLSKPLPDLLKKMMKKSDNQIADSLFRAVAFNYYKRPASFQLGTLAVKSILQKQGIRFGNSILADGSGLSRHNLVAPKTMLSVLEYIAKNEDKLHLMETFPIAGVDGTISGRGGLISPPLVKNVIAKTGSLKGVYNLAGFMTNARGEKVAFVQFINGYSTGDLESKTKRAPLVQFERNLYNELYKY
In short: as §2

S. pneumoniae PBP2a/b = test: PBP competition assay with Bocillin FL; assay type: binding, Streptococcus pneumoniae; conditions: S. pneumoniae R6 membranes; Bocillin FL 100 μM
In short: as §1

H. influenzae PBP5 = H. influenzae PBP5 (Haemophilus influenzae, UniProt P44466); test: PBP competition assay with Bocillin FL; assay type: binding
Chain of H. influenzae PBP5 (P44466 19-393): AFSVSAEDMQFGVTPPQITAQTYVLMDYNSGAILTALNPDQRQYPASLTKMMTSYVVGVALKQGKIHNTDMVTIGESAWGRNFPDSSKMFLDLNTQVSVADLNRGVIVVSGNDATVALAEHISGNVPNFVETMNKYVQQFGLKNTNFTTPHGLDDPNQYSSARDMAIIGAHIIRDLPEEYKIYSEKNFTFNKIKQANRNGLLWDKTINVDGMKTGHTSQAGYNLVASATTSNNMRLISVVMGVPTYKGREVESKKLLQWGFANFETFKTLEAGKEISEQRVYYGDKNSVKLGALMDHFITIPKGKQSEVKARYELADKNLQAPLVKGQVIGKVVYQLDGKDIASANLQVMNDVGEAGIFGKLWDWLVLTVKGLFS
In short: as §2

S. pneumoniae = test: Broth microdilution MIC; assay type: cell-based; conditions: Streptococcus pneumoniae
In short: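 MICs by CLSI broth microdilution in cation-adjusted Mueller-Hinton broth plus 2.5% lysed horse blood. S. pneumoniae R6 grown on blood agar at 37°C under 5% CO2.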

H. influenzae PBP1b = H. influenzae PBP1b (Haemophilus influenzae, UniProt P45345); test: PBP competition assay with Bocillin FL; assay type: binding
Chain of H. influenzae PBP1b (P45345 whole entry): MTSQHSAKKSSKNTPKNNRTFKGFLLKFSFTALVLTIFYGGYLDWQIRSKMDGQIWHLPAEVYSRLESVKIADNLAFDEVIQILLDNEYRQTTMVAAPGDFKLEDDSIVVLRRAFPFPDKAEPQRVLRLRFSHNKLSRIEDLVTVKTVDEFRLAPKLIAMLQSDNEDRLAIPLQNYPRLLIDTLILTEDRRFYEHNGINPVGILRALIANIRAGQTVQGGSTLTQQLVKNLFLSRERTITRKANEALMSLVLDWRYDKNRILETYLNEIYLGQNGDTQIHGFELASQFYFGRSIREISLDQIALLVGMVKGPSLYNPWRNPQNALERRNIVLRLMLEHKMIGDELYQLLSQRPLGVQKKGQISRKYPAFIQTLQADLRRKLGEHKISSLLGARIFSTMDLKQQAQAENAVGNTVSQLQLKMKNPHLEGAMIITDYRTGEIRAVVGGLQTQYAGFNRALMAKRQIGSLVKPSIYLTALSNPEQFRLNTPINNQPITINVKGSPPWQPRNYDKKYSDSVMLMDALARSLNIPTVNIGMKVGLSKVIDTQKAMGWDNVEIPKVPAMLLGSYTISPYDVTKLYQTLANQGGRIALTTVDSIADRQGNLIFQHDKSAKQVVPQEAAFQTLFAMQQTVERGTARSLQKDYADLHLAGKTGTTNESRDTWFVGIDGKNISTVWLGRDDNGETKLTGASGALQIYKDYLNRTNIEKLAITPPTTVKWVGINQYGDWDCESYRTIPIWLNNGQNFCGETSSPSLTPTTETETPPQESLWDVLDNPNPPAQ
In short: as §2

S. pneumoniae PBP2X = S. pneumoniae PBP2X (Streptococcus pneumoniae, UniProt P59676); test: PBP competition assay with Bocillin FL; assay type: binding
Chain of S. pneumoniae PBP2X (P59676 whole entry): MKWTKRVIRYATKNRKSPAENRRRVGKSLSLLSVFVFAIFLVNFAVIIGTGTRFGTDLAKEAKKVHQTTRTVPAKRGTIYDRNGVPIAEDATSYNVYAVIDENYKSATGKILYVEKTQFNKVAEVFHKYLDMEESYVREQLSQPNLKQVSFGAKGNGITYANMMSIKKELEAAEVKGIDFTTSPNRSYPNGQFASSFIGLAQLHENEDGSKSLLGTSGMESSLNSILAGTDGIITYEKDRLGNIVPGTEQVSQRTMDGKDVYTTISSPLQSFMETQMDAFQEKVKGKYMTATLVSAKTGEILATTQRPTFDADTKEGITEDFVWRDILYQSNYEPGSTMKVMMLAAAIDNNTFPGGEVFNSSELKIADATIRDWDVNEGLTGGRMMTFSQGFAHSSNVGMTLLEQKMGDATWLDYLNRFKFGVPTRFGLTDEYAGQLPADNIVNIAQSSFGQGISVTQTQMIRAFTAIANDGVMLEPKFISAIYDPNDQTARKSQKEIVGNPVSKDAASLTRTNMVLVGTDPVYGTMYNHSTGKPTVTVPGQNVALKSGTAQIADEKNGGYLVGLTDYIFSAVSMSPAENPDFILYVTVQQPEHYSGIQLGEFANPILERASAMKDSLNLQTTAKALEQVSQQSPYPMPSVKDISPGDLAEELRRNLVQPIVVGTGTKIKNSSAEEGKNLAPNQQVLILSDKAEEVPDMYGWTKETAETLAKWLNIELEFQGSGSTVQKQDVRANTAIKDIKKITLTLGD
In short: as §1

## NC(=O)[C@@H]1CC[C@@H]2CN1C(=O)N2OS(=O)(=O)O [AVI, avibactam]
S. pneumoniae PBP1a/b
  Relative binding (IC50) for PBP 1a/b: >64 µg/mL
H. influenzae PBP2
  IC50: 11.3 µM
H. influenzae PBP4
  IC50: > 121 µM
S. pneumoniae PBP2a/b
  Relative binding (IC50) for PBP 2a/b: >64 µg/mL
H. influenzae PBP5
  IC50: > 121 µM
S. pneumoniae
  MIC: 256 µg/mL (≈ 965 µM)
H. influenzae PBP1b
  IC50: > 121 µM
S. pneumoniae PBP2X
  IC50: > 241 µM
